Data: ChEMBL document CHEMBL4689842, “EUbOPEN Chemogenomics Library wave 1” (2021)

Tested on: HEK-293T
Test: Multiplex assay against HEK293T;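 on Population Tubulin-Different-Phenotype (%): share of the cells with healthy nuclei that show this phenotype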
Format: toxicity, cell-based
Settings: human
In short: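 Phenotypes for tubulin, mitochondrial mass and membrane permeability are expressed as per cents of healthy-nucleus cells. Cells were stained live at seeding with Hoechst33342, BioTracker Green Microtubule Cytoskeleton Dye, MitoTracker Red and Annexin V Alexa Fluor 680, then imaged after compound addition on a CQ1 microscope at 37°C and 5% CO2. Machine-learning gating in CellPathfinder separated Hoechst high-intensity objects from normal cells, divided normal cells by nuclear state (healthy, pyknosed, fragmented) and divided pyknosed cells into mitotic or apoptotic.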

[1] = 12 h, 1 µM, compound concentration 1 uM, replicate 1
[2] = 12 h, 1 µM, compound concentration 1 uM, replicate 2
[3] = 12 h, 10 µM, compound concentration 10 uM, replicate 1
[4] = 12 h, 10 µM, compound concentration 10 uM, replicate 2
[5] = 24 h, 1 µM, compound concentration 1 uM, replicate 1
[6] = 24 h, 1 µM, compound concentration 1 uM, replicate 2
[7] = 24 h, 10 µM, compound concentration 10 uM, replicate 1
[8] = 24 h, 10 µM, compound concentration 10 uM, replicate 2
[9] = 48 h, 1 µM, compound concentration 1 uM, replicate 1
[10] = 48 h, 1 µM, compound concentration 1 uM, replicate 2
[11] = 48 h, 10 µM, compound concentration 10 uM, replicate 1
[12] = 48 h, 10 µM, compound concentration 10 uM, replicate 2

CC(C)N1CCC(C)(C)c2cc(C#Cc3ccc(C(=O)O)cc3)ccc21
Population Apoptotic (%) [1]: 60% | Population Fragmented Nuclei (%) [1]: 13% | Population Healthy Nuclei (%) [1]: 45% | Population Hoechst High Intensity Objects (%) [1]: 17% | Population Membrane Permeable-Phenotype (%) [1]: 2% | Population Mitochondria Different-Phenotype (%) [1]: 74% | Population Mitotic Cells (%) [1]: 40% | Population Normal (%) [1]: 82% | Population Pyknosed Nuclei (%) [1]: 41% | Population Tubulin-Different-Phenotype (%) [1]: 43% | Total Cell Count [1]: 278 | Population Apoptotic (%) [2]: 18% | Population Fragmented Nuclei (%) [2]: 4% | Population Healthy Nuclei (%) [2]: 54% | Population Hoechst High Intensity Objects (%) [2]: 8% | Population Membrane Permeable-Phenotype (%) [2]: 8% | Population Mitochondria Different-Phenotype (%) [2]: 12% | Population Mitotic Cells (%) [2]: 81% | Population Normal (%) [2]: 91% | Population Tubulin-Different-Phenotype (%) [2]: 6% | Total Cell Count [2]: 156 | Population Apoptotic (%) [3]: 52% | Population Fragmented Nuclei (%) [3]: 51% | Population Healthy Nuclei (%) [3]: 40% | Population Hoechst High Intensity Objects (%) [3]: 64% | Population Membrane Permeable-Phenotype (%) [3]: 5% | Population Mitochondria Different-Phenotype (%) [3]: 66% | Population Mitotic Cells (%) [3]: 47% | Population Normal (%) [3]: 35% | Population Pyknosed Nuclei (%) [3]: 8% | Population Tubulin-Different-Phenotype (%) [3]: 23% | Total Cell Count [3]: 563 | Population Apoptotic (%) [4]: 16% | Population Fragmented Nuclei (%) [4]: 32% | Population Healthy Nuclei (%) [4]: 61% | Population Hoechst High Intensity Objects (%) [4]: 44% | Population Membrane Permeable-Phenotype (%) [4]: 4% | Population Mitochondria Different-Phenotype (%) [4]: 12% | Population Mitotic Cells (%) [4]: 83% | Population Normal (%) [4]: 55% | Population Pyknosed Nuclei (%) [4]: 5% | Population Tubulin-Different-Phenotype (%) [4]: 5% | Total Cell Count [4]: 405 | Population Apoptotic (%) [5]: 58% | Population Fragmented Nuclei (%) [5]: 13% | Population Healthy Nuclei (%) [5]: 45% | Population Hoechst High Intensity Objects (%) [5]: 19% | Population Membrane Permeable-Phenotype (%) [5]: 6% | Population Mitochondria Different-Phenotype (%) [5]: 52% | Population Mitotic Cells (%) [5]: 41% | Population Normal (%) [5]: 80% | Population Pyknosed Nuclei (%) [5]: 41% | Population Tubulin-Different-Phenotype (%) [5]: 49% | Total Cell Count [5]: 315 | Population Apoptotic (%) [6]: 14% | Population Fragmented Nuclei (%) [6]: 4% | Population Healthy Nuclei (%) [6]: 59% | Population Hoechst High Intensity Objects (%) [6]: 4% | Population Membrane Permeable-Phenotype (%) [6]: 7% | Population Mitochondria Different-Phenotype (%) [6]: 4% | Population Mitotic Cells (%) [6]: 85% | Population Normal (%) [6]: 95% | Population Pyknosed Nuclei (%) [6]: 35% | Population Tubulin-Different-Phenotype (%) [6]: 10% | Total Cell Count [6]: 168 | Population Apoptotic (%) [7]: 37% | Population Fragmented Nuclei (%) [7]: 56% | Population Healthy Nuclei (%) [7]: 40% | Population Hoechst High Intensity Objects (%) [7]: 62% | Population Membrane Permeable-Phenotype (%) [7]: 6% | Population Mitochondria Different-Phenotype (%) [7]: 37% | Population Mitotic Cells (%) [7]: 62% | Population Normal (%) [7]: 37% | Population Pyknosed Nuclei (%) [7]: 4% | Population Tubulin-Different-Phenotype (%) [7]: 21% | Total Cell Count [7]: 530 | Population Apoptotic (%) [8]: 0% | Population Fragmented Nuclei (%) [8]: 29% | Population Healthy Nuclei (%) [8]: 67% | Population Hoechst High Intensity Objects (%) [8]: 46% | Population Membrane Permeable-Phenotype (%) [8]: 3% | Population Mitochondria Different-Phenotype (%) [8]: 6% | Population Mitotic Cells (%) [8]: 100% | Population Normal (%) [8]: 53% | Population Pyknosed Nuclei (%) [8]: 3% | Population Tubulin-Different-Phenotype (%) [8]: 9% | Total Cell Count [8]: 448 | Population Apoptotic (%) [9]: 43% | Population Fragmented Nuclei (%) [9]: 15% | Population Healthy Nuclei (%) [9]: 56% | Population Hoechst High Intensity Objects (%) [9]: 17% | Population Membrane Permeable-Phenotype (%) [9]: 6% | Population Mitochondria Different-Phenotype (%) [9]: 29% | Population Mitotic Cells (%) [9]: 56% | Population Normal (%) [9]: 82% | Population Pyknosed Nuclei (%) [9]: 28% | Population Tubulin-Different-Phenotype (%) [9]: 27% | Total Cell Count [9]: 389 | Population Apoptotic (%) [10]: 11% | Population Fragmented Nuclei (%) [10]: 9% | Population Healthy Nuclei (%) [10]: 80% | Population Hoechst High Intensity Objects (%) [10]: 2% | Population Membrane Permeable-Phenotype (%) [10]: 5% | Population Mitochondria Different-Phenotype (%) [10]: 2% | Population Mitotic Cells (%) [10]: 88% | Population Normal (%) [10]: 97% | Population Pyknosed Nuclei (%) [10]: 10% | Population Tubulin-Different-Phenotype (%) [10]: 9% | Total Cell Count [10]: 358 | Population Apoptotic (%) [11]: 37% | Population Fragmented Nuclei (%) [11]: 57% | Population Healthy Nuclei (%) [11]: 38% | Population Hoechst High Intensity Objects (%) [11]: 66% | Population Membrane Permeable-Phenotype (%) [11]: 7% | Population Mitochondria Different-Phenotype (%) [11]: 12% | Population Mitotic Cells (%) [11]: 62% | Population Normal (%) [11]: 33% | Population Pyknosed Nuclei (%) [11]: 3% | Population Tubulin-Different-Phenotype (%) [11]: 3% | Total Cell Count [11]: 624 | Population Apoptotic (%) [12]: 0% | Population Fragmented Nuclei (%) [12]: 23% | Population Healthy Nuclei (%) [12]: 73% | Population Hoechst High Intensity Objects (%) [12]: 52% | Population Membrane Permeable-Phenotype (%) [12]: 4% | Population Mitochondria Different-Phenotype (%) [12]: 1% | Population Mitotic Cells (%) [12]: 100% | Population Normal (%) [12]: 47% | Population Pyknosed Nuclei (%) [12]: 2% | Population Tubulin-Different-Phenotype (%) [12]: 5% | Total Cell Count [12]: 571

Cl.Cl.NC1(c2ccc(-c3nc4ccn5c(=O)[nH]nc5c4cc3-c3ccccc3)cc2)CCC1
Population Apoptotic (%) [1]: 25% | Population Fragmented Nuclei (%) [1]: 19% | Population Healthy Nuclei (%) [1]: 63% | Population Hoechst High Intensity Objects (%) [1]: 20% | Population Membrane Permeable-Phenotype (%) [1]: 13% | Population Mitochondria Different-Phenotype (%) [1]: 10% | Population Mitotic Cells (%) [1]: 74% | Population Normal (%) [1]: 79% | Population Pyknosed Nuclei (%) [1]: 17% | Population Tubulin-Different-Phenotype (%) [1]: 15% | Total Cell Count [1]: 657 | Population Apoptotic (%) [2]: 11% | Population Fragmented Nuclei (%) [2]: 8% | Population Healthy Nuclei (%) [2]: 85% | Population Hoechst High Intensity Objects (%) [2]: 5% | Population Membrane Permeable-Phenotype (%) [2]: 6% | Population Mitochondria Different-Phenotype (%) [2]: 20% | Population Mitotic Cells (%) [2]: 88% | Population Normal (%) [2]: 94% | Population Pyknosed Nuclei (%) [2]: 6% | Population Tubulin-Different-Phenotype (%) [2]: 34% | Total Cell Count [2]: 1341 | Population Apoptotic (%) [3]: 31% | Population Fragmented Nuclei (%) [3]: 27% | Population Healthy Nuclei (%) [3]: 30% | Population Hoechst High Intensity Objects (%) [3]: 56% | Population Membrane Permeable-Phenotype (%) [3]: 18% | Population Mitochondria Different-Phenotype (%) [3]: 27% | Population Mitotic Cells (%) [3]: 68% | Population Normal (%) [3]: 43% | Population Pyknosed Nuclei (%) [3]: 42% | Population Tubulin-Different-Phenotype (%) [3]: 43% | Total Cell Count [3]: 496 | Population Apoptotic (%) [4]: 14% | Population Fragmented Nuclei (%) [4]: 5% | Population Healthy Nuclei (%) [4]: 71% | Population Hoechst High Intensity Objects (%) [4]: 65% | Population Membrane Permeable-Phenotype (%) [4]: 23% | Population Mitochondria Different-Phenotype (%) [4]: 25% | Population Mitotic Cells (%) [4]: 85% | Population Normal (%) [4]: 34% | Population Pyknosed Nuclei (%) [4]: 22% | Population Tubulin-Different-Phenotype (%) [4]: 82% | Total Cell Count [4]: 798 | Population Apoptotic (%) [5]: 23% | Population Fragmented Nuclei (%) [5]: 20% | Population Healthy Nuclei (%) [5]: 68% | Population Hoechst High Intensity Objects (%) [5]: 17% | Population Membrane Permeable-Phenotype (%) [5]: 18% | Population Mitochondria Different-Phenotype (%) [5]: 8% | Population Mitotic Cells (%) [5]: 76% | Population Normal (%) [5]: 82% | Population Pyknosed Nuclei (%) [5]: 10% | Population Tubulin-Different-Phenotype (%) [5]: 38% | Total Cell Count [5]: 645 | Population Apoptotic (%) [6]: 8% | Population Fragmented Nuclei (%) [6]: 23% | Population Healthy Nuclei (%) [6]: 73% | Population Hoechst High Intensity Objects (%) [6]: 7% | Population Membrane Permeable-Phenotype (%) [6]: 14% | Population Mitochondria Different-Phenotype (%) [6]: 4% | Population Mitotic Cells (%) [6]: 91% | Population Normal (%) [6]: 92% | Population Pyknosed Nuclei (%) [6]: 3% | Population Tubulin-Different-Phenotype (%) [6]: 46% | Total Cell Count [6]: 2029 | Population Apoptotic (%) [7]: 41% | Population Fragmented Nuclei (%) [7]: 40% | Population Healthy Nuclei (%) [7]: 21% | Population Hoechst High Intensity Objects (%) [7]: 63% | Population Membrane Permeable-Phenotype (%) [7]: 23% | Population Mitochondria Different-Phenotype (%) [7]: 38% | Population Mitotic Cells (%) [7]: 58% | Population Normal (%) [7]: 36% | Population Pyknosed Nuclei (%) [7]: 38% | Population Tubulin-Different-Phenotype (%) [7]: 41% | Total Cell Count [7]: 436 | Population Apoptotic (%) [8]: 12% | Population Fragmented Nuclei (%) [8]: 7% | Population Healthy Nuclei (%) [8]: 53% | Population Hoechst High Intensity Objects (%) [8]: 69% | Population Membrane Permeable-Phenotype (%) [8]: 29% | Population Mitochondria Different-Phenotype (%) [8]: 20% | Population Mitotic Cells (%) [8]: 88% | Population Normal (%) [8]: 30% | Population Pyknosed Nuclei (%) [8]: 39% | Population Tubulin-Different-Phenotype (%) [8]: 92% | Total Cell Count [8]: 837
